According to ChEMBL document CHEMBL3244153, “Synthesis of arabinofuranosyl derivatives of 3-deazaguanine” (J Med Chem, 1979):

Columns and labels:
Mus musculus [1] = test: Toxicity in mouse allografted with mouse Sarcoma 180 cells assessed as mortality at 100 mg/kg, ip qd for 8 days measured one day after last treatment relative to control; assay type: organism-based; design: dose 100 mg/kg, route intraperitoneal; conditions: in vivo, 192 h
Method in brief: (§1)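 Female CD mice (18-20 g) implanted subcutaneously with 3×10^7 Sarcoma 180 tumor cells in the right ventrolateral area. Doses tested were 100, 50, 25 and 12.5 mg/kg.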

Sarcoma-180 [2] = test: Antitumor activity against mouse Sarcoma 180 cells allografted in mouse assessed as reduction in tumor growth at 100 mg/kg, ip qd for 8 days measured one day after last treatment relative to control; assay type: functional; conditions: Sarcoma-180, ip, route intraperitoneal, read-out: TGI; method in brief: as §1
Sarcoma-180 [3] = test: Antitumor activity against mouse Sarcoma 180 cells allografted in mouse assessed as reduction in tumor growth at 50 mg/kg, ip qd for 8 days measured one day after last treatment relative to control; assay type: functional; conditions: Sarcoma-180, ip, route intraperitoneal, read-out: TGI; method in brief: as §1
Mus musculus [4] = test: Toxicity in mouse allografted with mouse Sarcoma 180 cells assessed as mortality at 12.5 mg/kg, ip qd for 8 days measured one day after last treatment relative to control; assay type: organism-based; design: dose 12.5 mg/kg, route intraperitoneal; conditions: in vivo, 192 h; method in brief: as §1
Sarcoma-180 [5] = test: Antitumor activity against mouse Sarcoma 180 cells allografted in mouse assessed as reduction in tumor growth at 12.5 mg/kg, ip qd for 8 days measured one day after last treatment relative to control; assay type: functional; conditions: Sarcoma-180, ip, route intraperitoneal, read-out: TGI; method in brief: as §1
Sarcoma-180 [6] = test: Antitumor activity against mouse Sarcoma 180 cells allografted in mouse assessed as reduction in tumor growth at 25 mg/kg, ip qd for 8 days measured one day after last treatment relative to control; assay type: functional; conditions: Sarcoma-180, ip, route intraperitoneal, read-out: TGI; method in brief: as §1
Mus musculus [7] = test: Toxicity in mouse allografted with mouse Sarcoma 180 cells assessed as mortality at 50 mg/kg, ip qd for 8 days measured one day after last treatment relative to control; assay type: organism-based; design: dose 50 mg/kg, route intraperitoneal; conditions: in vivo, 192 h; method in brief: as §1
Mus musculus [8] = test: Toxicity in mouse allografted with mouse Sarcoma 180 cells assessed as mortality at 25 mg/kg, ip qd for 8 days measured one day after last treatment relative to control; assay type: organism-based; design: dose 25 mg/kg, route intraperitoneal; conditions: in vivo, 192 h; method in brief: as §1

Row | SMILES | Activity (Mus musculus [1]) | inhibition in vivo at 100 mg/kg (Sarcoma-180 [2]) [%] | inhibition in vivo at 50 mg/kg (Sarcoma-180 [3]) [%] | Activity (Mus musculus [4]) | inhibition in vivo at 12.5 mg/kg (Sarcoma-180 [5]) [%] | inhibition in vivo at 25 mg/kg (Sarcoma-180 [6]) [%] | Activity (Mus musculus [7]) | Activity (Mus musculus [8])
1 | Nc1cc2c(ncn2[C@H]2O[C@H](CO)[C@@H](O)[C@@H]2O)c(=O)[nH]1 | Non-toxic | 24.2 | – | – | – | – | – | –
2 | Nc1cc2ncn([C@@H]3O[C@H](CO)[C@@H](O)[C@@H]3O)c2c(=O)[nH]1 | Non-toxic | 5.6 | – | – | – | – | – | –
3 | Nc1cc2ncn([C@H]3O[C@H](CO)[C@@H](O)[C@@H]3O)c2c(=O)[nH]1 | Non-toxic | 0 | – | – | – | – | – | –
4 | Nc1cc2nc[nH]c2c(=O)[nH]1 [DEZAGUANINE] | Toxic | 89.6 | 74.2 | Non-toxic | 46.2 | 78.2 | Non-toxic | Non-toxic
5 | Nc1cc2c(ncn2[C@@H]2O[C@H](CO)[C@@H](O)[C@@H]2O)c(=O)[nH]1 | Non-toxic | 16 | – | – | – | – | – | –
